Test results taken from ChEMBL document CHEMBL1147630, “New PDMP analogues inhibit process outgrowth in an insect cell line” (Bioorg Med Chem Lett, 2004).
Calls of active or inactive are those of the source. The rule behind the calls is not given here.

Assays:
[1] = organism: Rattus norvegicus; assay: Concentration required to reduce the length of total axon plexus in rat embryonic hippocampal neurons; format: functional
[2] = system: MRRL-CH1; assay: Inhibitory effect on outgrowth of MRRL-CH1 cell line at 5 uM concentration; No Effect; format: functional, cell-based; conditions: Manduca sexta
Method in brief: (§1)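 Embryonic Manduca sexta MRRL-CH1 cells, grown attached in DL medium in room air. Analogue in DMSO was added to well cultures 2–4 days after seeding, for 48 h. Drug was then diluted 16-fold by two medium exchanges, and cells were followed for 6 more days. Neurite outgrowth and reversibility were judged from photographs taken at 0, 24 and 48 h of exposure and at 24, 48 and 144 h after removal. Duplicates, with DMSO vehicle control.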

[3] = system: SH-SY5Y; assay: Concentration required to inhibit neurite outgrowth in SH-SY5Y cell line; format: functional, cell-based
[4] = system: MRRL-CH1; assay: Inhibitory effect on outgrowth of MRRL-CH1 cell line at 0.5 uM concentration; No Effect; format: functional, cell-based; conditions: Manduca sexta; method in brief: as §1
[5] = system: MRRL-CH1; assay: Inhibitory effect on outgrowth of MRRL-CH1 cell line at 1 uM concentration; No Effect; format: functional, cell-based; conditions: Manduca sexta; method in brief: as §1
[6] = system: MRRL-CH1; assay: Inhibitory effect on outgrowth of MRRL-CH1 cell line at 5 uM concentration; Irreversible; format: functional, cell-based; conditions: Manduca sexta; method in brief: as §1
[7] = system: MRRL-CH1; assay: Inhibitory effect on outgrowth of MRRL-CH1 cell line at 1 uM concentration; Irreversible; format: functional, cell-based; conditions: Manduca sexta; method in brief: as §1
[8] = system: MRRL-CH1; assay: Inhibitory effect on outgrowth of MRRL-CH1 cell line at 0.5 uM concentration; Reversible; format: functional, cell-based; conditions: Manduca sexta; method in brief: as §1

CCCCCCCCCC(=O)N[C@H](CN1CCOCC1)[C@H](O)c1ccccc1
Concentration [1]: 50 µM | Inhibitory effect [2]: inactive | Concentration [3]: 20 µM | Inhibitory effect [4]: inactive | Inhibitory effect [5]: inactive

CCCCCCCCCC(=O)N[C@H](CN1CCOCC1)[C@H](O)c1ccc(OC(C)(C)C)cc1
Inhibitory effect [6]: Irreversible | Inhibitory effect [7]: Irreversible | Inhibitory effect [8]: Reversible

CCCCCCCCCC(=O)N[C@H](CN1CCOCC1)[C@H](O)c1ccc2c(c1)OCO2
Inhibitory effect [6]: Irreversible | Inhibitory effect [7]: Irreversible | Inhibitory effect [8]: Reversible

CCCCCCCCCC(=O)N[C@H](CN1CCOCC1)[C@H](O)c1ccc(OC)cc1
Inhibitory effect [6]: Irreversible | Inhibitory effect [7]: Irreversible | Inhibitory effect [8]: Reversible
